IC50 and T/C data for 7 compounds are collected here from ChEMBL document CHEMBL1123149, “Synthesis and antineoplastic evaluations of 5,8-bis[(aminoalkyl)amino]-1-azaanthracene-9,10-diones” (1985).

≈ marks a conversion by molar mass, not a printed value. Calls of active or inactive are those of the source. The calls are words filed in the database; no cut-off is given here.

The subject of one test is L1210. As to the kind of experiment: In vitro growth inhibitory effect against L1210 murine leukemia cells was determined. In kind it is functional. To be noted: Mus musculus, read-out: ID50 (the source's name). The essentials: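 L1210 cells, 10^5 cells/tube in 4 mL, exposed continuously 96 h to drug added in Me2SO (≤40 μL per culture) at final 0.01, 0.1 and 10 μg/mL, triplicate.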

Test [1] has as its system Mus musculus. As to the kind of experiment: Activity against L1210 leukemia cells was studied in mice at 100 mg/kg and determined as MST(treated)/MST(control) x100; Toxic. Format: functional, organism-based. The arrangement: dose 100 mg/kg.
Test [2] relates to Mus musculus. As to the kind of experiment: Activity against L1210 leukemia cells was studied in mice at 15 mg/kg and determined as MST(treated)/MST(control) x100. In kind it is functional.
For test [3], the system named is Mus musculus. As to the kind of experiment: Activity against L1210 leukemia cells was studied in mice at 30 mg/kg and determined as MST(treated)/MST(control) x100. In kind it is functional.
Test [4] deals with Mus musculus. As to the kind of experiment: Activity against L1210 leukemia cells was studied in mice at 100 mg/kg and determined as MST(treated)/MST(control) x100; Inactive. The arrangement: dose 100 mg/kg. In kind it is functional, organism-based.
Test [5] has as its system Mus musculus. As to the kind of experiment: Activity against L1210 leukemia cells was studied in mice at 25 mg/kg and determined as MST(treated)/MST(control) x100. In kind it is functional.
Test [6] deals with Mus musculus. As to the kind of experiment: Activity against L1210 leukemia cells was studied in mice at 50 mg/kg and determined as MST(treated)/MST(control) x100. In kind it is functional.

For the compound `CN(C)CCCNc1ccc(NCCCN(C)C)c2c1C(=O)c1cccnc1C2=O`, the IC50 in the test with L1210 came out at 1.7 µg/mL (≈ 4.15 µM).
A word on the T/C: it is the result in the treated group divided by that in the control group, in per cent. Consider `CCN(CC)CCNc1ccc(NCCN(CC)CC)c2c1C(=O)c1cccnc1C2=O`, for which the IC50 with L1210 was found to be 2.4 µg/mL (≈ 5.48 µM). Also, in the test with Mus musculus [1], the T/C result is “Toxic”.
For the compound `CN(C)CCNc1ccc(NCCN(C)C)c2c1C(=O)c1ccccc1C2=O`, the IC50 in the test on L1210 was 0.08 µg/mL (≈ 0.21 µM). Moreover, the values for the T/C with Mus musculus [2] and with Mus musculus [3] were 117% and 150%, respectively.
As to `O=C1c2cccnc2C(=O)c2c(O)ccc(O)c21`, the IC50 in the test with L1210 amounted to 0.18 µg/mL (≈ 0.746 µM). Besides, the T/C entry with Mus musculus [4] is “inactive”.
For the compound `CC(=O)NCCNc1ccc(NCCNC(C)=O)c2c1C(=O)c1cccnc1C2=O`, in the test with L1210, the IC50 is over 10 µg/mL.
With `CN(C)CCNc1ccc(NCCN(C)C)c2c1C(=O)c1cccnc1C2=O`, the IC50 in the test with L1210 was 0.16 µg/mL (≈ 0.419 µM). In addition, the T/C with Mus musculus [5] is listed as 120%; with Mus musculus [6] it was 130%.
Regarding `CCN(CC)CCNc1ccc(NCCN(CC)CC)c2c1C(=O)c1ccccc1C2=O`, the IC50 in the test on L1210 came to 0.3 µg/mL (≈ 0.687 µM).
